Screens (PubChem)
In the library only some 2.4% were active in any assay of this set; here they are far more common.
PREPL inh = inhibits the human prolyl oligopeptidase-like enzyme; recombinant PREPL, fluorescence polarization activity-based probe; inhibition, % at 5.96 µM; 320,000 compounds, 0.68% hits; in the data active = inhibition above about 43%;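 note: 0% = enzyme with DMSO and 100% = wells lacking enzyme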
Target sequence (Q4J6C6 whole entry, looked up): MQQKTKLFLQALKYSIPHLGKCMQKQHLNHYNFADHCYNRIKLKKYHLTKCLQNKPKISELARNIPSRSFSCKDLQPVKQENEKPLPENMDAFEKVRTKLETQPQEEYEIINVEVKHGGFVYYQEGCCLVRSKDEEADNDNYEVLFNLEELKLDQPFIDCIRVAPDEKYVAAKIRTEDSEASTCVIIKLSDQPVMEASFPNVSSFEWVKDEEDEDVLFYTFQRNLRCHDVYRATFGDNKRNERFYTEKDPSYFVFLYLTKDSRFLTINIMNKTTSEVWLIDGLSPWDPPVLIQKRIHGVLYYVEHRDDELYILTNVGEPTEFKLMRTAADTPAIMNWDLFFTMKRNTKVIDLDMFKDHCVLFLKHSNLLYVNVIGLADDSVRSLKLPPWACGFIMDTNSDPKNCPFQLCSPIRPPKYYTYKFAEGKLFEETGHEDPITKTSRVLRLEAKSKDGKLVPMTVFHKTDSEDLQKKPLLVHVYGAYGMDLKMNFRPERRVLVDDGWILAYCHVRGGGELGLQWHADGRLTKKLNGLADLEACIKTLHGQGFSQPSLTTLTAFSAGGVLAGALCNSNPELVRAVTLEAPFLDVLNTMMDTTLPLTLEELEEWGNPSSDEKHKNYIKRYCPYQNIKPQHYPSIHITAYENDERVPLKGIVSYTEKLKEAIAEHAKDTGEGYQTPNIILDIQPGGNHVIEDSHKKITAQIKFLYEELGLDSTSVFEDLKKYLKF
Tb MetRS inh = blocks T. brucei methionyl-tRNA synthetase activity | purified T. brucei MetRS, ATP depletion, Kinase-Glo luminescence | inhibition, % at 11.9 µM | 360,000 compounds, 0.4% hits;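 active = inhibition above a per-plate cutoff of the control wells' mean inhibition plus 3 SD, cut at about 5.5% in these data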;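 note: 0% = DMSO wells median and 100% = median of wells with control inhibitor compound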
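Material: T. brucei methionyl-tRNA synthetase, purified; reagent: substrates ATP, L-methionine and bulk Escherichia coli tRNA; dosing: 11.9 µM single point; timing: 15 min plus 2 h at 25 °C; detection: luminescence of leftover ATP; evaluation: % inhibition; control set: DMSO-only wells as low control; replicates: singlicate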
Rpn11 inh = Rpn11 (human) deubiquitinase inhibition | human 26S proteasome, Ub4-pepOG fluorescence polarization; 20S core pre-blocked with epoxomicin | inhibition, % at 20 µM | 360,000 compounds, 0.59% hits;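 active = inhibition at 20 µM, scaled to each plate's controls, above about 33%, limit read from the data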
Neddylation inh = inhibitors of human cullin neddylation; P61081+Q13564; 360,000 compounds, 0.58% hits; inhibition, % at 25 µM; TR-FRET cullin neddylation, biochemical; in the data active = inhibition above about 36%
CSN deneddyl inh = CSN deneddylation inhibition | Q92905 | Purified CSN, SCF-Nedd8-OG deneddylation, fluorescence polarization | inhibition, % at 12.5 µM | 360,000 compounds, 0.38% hits;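 active = pattern-corrected inhibition above about 35%, with an unprinted fluorescence ratio check between 0.5 and 1.5, limit read from the data, passing the limit was not always enough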;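 note: 0% = enzyme with substrate and 100% = substrate without enzyme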
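Material: human Csn5 produced in HEK293T cells; Input: enzyme 0.24 nM; Reagent: SCFSkp2-Nedd8OG substrate at 10 nM final; Dosing: 12.5 µM compound; Incubation: 90 min reaction at room temperature; Detection: fluorescence polarization of the substrate; Evaluation: % inhibition of substrate cleavage by Csn5; Control set: substrate-only high control, full reaction low control.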
HNF4A DNA FP = change in binding of human HNF4 alpha to DNA; P41235; activity change, % at 10 µM; HNF4a-FITC DNA binding, fluorescence polarization, 1 h; 360,000 compounds, 0.3% hits; in the data active = activity change above about 30%, passing the limit was not always enough
PREPL confirm = human PREPL inhibition, confirmation | shares compounds with PREPL inh | recombinant PREPL, fluorescence polarization activity probe | inhibition, % at 5.96 µM | 2,000 compounds, 67% hits; in the data active = inhibition above about 43%;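 note: 0% = protein with DMSO and 100% = wells lacking protein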
Rpn11 confirm = Rpn11 inhibition confirmation, single concentration. shares compounds with Rpn11 inh. purified human 26S proteasome, Ub4-pepOG fluorescence polarization; proteasome pretreated with epoxomicin. inhibition, % at 20 µM. 1,900 compounds, 29% hits. AID 602318
MMP-2 counter-1 = blocks human MMP-2, flagging nonselective RPN11 hits; shares compounds with Rpn11 inh; recombinant MMP-2, FRET peptide cleavage fluorescence; inhibition, % at 20 µM; 1,900 compounds, 4% hits; AID 602330;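 note: human MMP-2 activated beforehand with APMA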
Thrombin inh = counter-screen for RPN11 inhibitors: inhibition of bovine thrombin | shares compounds with Rpn11 inh | bovine thrombin cleavage of Ub4-pepOG, fluorescence polarization | inhibition, % at 20 µM | 1,900 compounds, 13% hits;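 active = mean inhibition at least 40% at 20 µM, or signal 3 deviations below plate average, so some actives read negative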;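 note: plate controls were thrombin with DMSO for no effect and buffer wells lacking thrombin for full effect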
Tb MetRS conf = confirmation of Trypanosoma brucei MetRS inhibitors | T. brucei MetRS enzyme, luminescence (ATP depletion) | AID 624412 | 1,400 compounds, 93% hits | shares compounds with Tb MetRS inh | inhibition, % at 11.9 µM; in the data active = inhibition above about 7%
Jurkat cytotox = counter-screen for T. brucei MetRS inhibitors: Jurkat cell cytotoxicity; shares compounds with Tb MetRS inh; Jurkat cells viability, ATP luminescence; inhibition, % at 8.3 µM; 1,400 compounds, 12% hits; in the data active = inhibition above about 15%;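 note: 0% = vehicle and 100% = reference inhibitor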
Tb MetRS inh FP = inhibits T. brucei methionyl tRNA synthetase in orthogonal FP test | shares compounds with Tb MetRS inh | purified T. brucei MetRS, fluorescence polarization | inhibition, % at 11.9 µM | 1,400 compounds, 44% hits; in the data active = inhibition above about 17%;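 note: 0% = vehicle wells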
Neddyl conf = confirmation of human cullin neddylation inhibitors | calls only at 25 µM | AID 652217 | 1,800 compounds, 13% hits | shares compounds with Neddylation inh | TR-FRET cullin neddylation biochemical assay;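 note: neddylation substrate is the cullin 1 ring ligase complex with SKP2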
CSN5 deneddyl = Csn5 (human) deneddylation inhibition, single-concentration validation | shares compounds with CSN deneddyl inh | Csn5 deneddylation of SCF-Nedd8OG, fluorescence polarization, 90 min | inhibition, % at 16.6 µM | 540 compounds, 62% hits | AID 720654; in the data active = inhibition above about 50%;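 note: 0% = DMSO with enzyme and 100% = no enzyme wells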
MMP-2 counter-2 = counter-screen for CSN deneddylation inhibitors: human MMP-2 inhibition | shares compounds with CSN deneddyl inh | recombinant MMP-2, FRET substrate fluorescence, 60 min | inhibition, % at 16.6 µM | 540 compounds, 33% hits | AID 720655;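 active = corrected plate-normalized z-score of 5 or more, or -5 or less, or inhibition of 15% or more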;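 note: plate controls were DMSO wells with enzyme for no effect and buffer wells lacking MMP-2 for full effect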
Thrombin counter = blocks bovine thrombin in a CSN deneddylation counter-screen; bovine thrombin cleavage of Ub4-pepOG, fluorescence polarization; shares compounds with CSN deneddyl inh; 540 compounds, 49% hits; inhibition, % at 16.6 µM;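 active = inhibition at or above a set limit, with a fluorescence interference ratio between 0.5 and a set maximum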
HNF4A confirm = change in binding of human HNF4 alpha to DNA, retest. activity change, % at 12.5 µM. 210 compounds, 99% hits. AID 1224897. HNF4A-FITC DNA binding, fluorescence polarization, 1 h. shares compounds with HNF4A DNA FP; call rule not given here
Numbers without * were called inactive; i = inactive; · = not tested or not shown. Cut-off read from the data, not from the text of the source, unless noted: active = inhibition above about 40%; inactive = the rest.

SMILES	PREPL inh	Tb MetRS inh	Rpn11 inh	Neddylation inh	CSN deneddyl inh	HNF4A DNA FP	PREPL confirm	others
O=C(COc1ccccc1)OCC(=O)c1ccc(S(=O)(=O)N2CCCCC2)cc1	15	0	4	-11	-1	4	·
Cc1noc(C)c1NC(=O)Nc1cccc2c1O[C@H](CN(C)S(=O)(=O)c1cccs1)[C@@H](C)CN([C@H](C)CO)C2=O	4	-2	0	0	-5	-3	·
COC(=O)c1cc(=O)c2c(ccc3oc(=O)ccc32)[nH]1	·	0	7	20	-8	0	·
CC(=NOC(=O)c1ccc(I)cc1)c1nccs1	·	-2	-2	0	-1	0	·
O=C1NC[C@H](CCCCN2C[C@H](Cc3ccccc3)N(CCc3ccc(O)cc3)C(=O)C2=O)N(CCC2CCCCC2)C1=O	·	0	·	9	-3	5	·
Cc1csc(SCC(=O)NC(=O)NCc2ccccc2)n1	-2	-1	183*	-6	0	-1	·	Rpn11 confirm=-10;MMP-2 counter-1=15;Thrombin inh=6
CCOc1ccc(NC(=S)Nc2ccc3nsnc3c2)cc1	44*	5	4	-33	44*	6	13	CSN5 deneddyl=95*;MMP-2 counter-2=35*;Thrombin counter=-24
CCS(=O)(=O)C1=NSC2=NC(=O)/C(=C\c3ccc(OC(=O)c4ccco4)c(OC)c3)C(=N)N21	53*	0	118*	-80	31	44*	77*	Rpn11 confirm=36;MMP-2 counter-1=-4;Thrombin inh=34;HNF4A confirm=59*
COc1cc(N=Nc2cccc(S(N)(=O)=O)c2)c2ccccc2c1N	61*	-1	92*	-118	46*	25	59*	CSN5 deneddyl=82*;MMP-2 counter-2=15;Thrombin counter=26*
Oc1cccc(Nc2nc(O)c(/C=C3\C=Nc4ccccc43)s2)c1	53*	17*	·	-18	118	150	52*	Tb MetRS conf=21*;Jurkat cytotox=5;Tb MetRS inh FP=28*
C[C@@H]1CCCN1[C@H]1CS(=O)(=O)N[C@@H]1COCc1ccccc1	·	-1	-21	1	-2	-1	·
Cc1ccc(-c2[nH]c3ccccc3c2SCCN)cc1	57*	-1	5	46*	-3	1	41	Neddyl conf=i
COc1cc(N/C(N)=N/c2nc(C)cc(C)n2)cc(OC)c1	-4	0	10	-1	-1	2	·
CN(C)c1ccc(/C=C/C=C2/SC(=S)N(c3ccccc3)C2=O)cc1	-27	-2	70*	1	38*	57*	·	Rpn11 confirm=49*;MMP-2 counter-1=-31;Thrombin inh=37;CSN5 deneddyl=67*;MMP-2 counter-2=-10;Thrombin counter=35*
CCN(CC)C(=O)c1sc2nc(-c3cccs3)cc(-c3cccs3)c2c1N	-17	-1	34	-32	5	6	·
CCOC(=O)CC1(C)Oc2ccccc2N1S(=O)(=O)c1ccc(C)cc1 (centres undefined)	·	0	·	8	-5	2	·
CC12CCC(=O)C=C1CCCC2=O (centres undefined)	·	0	6	0	2	3	·
CC(C)(C)c1ccc(S(=O)(=O)NC(=O)C2(C)CCN2C(=O)CC2CCCCC2)cc1 (centres undefined)	·	0	-3	7	2	3	·
CCCCCCCCCCCCCCCC[n+]1cccc2ccccc21	56*	-1	78*	1	36*	21	42	CSN5 deneddyl=65*;MMP-2 counter-2=17*;Thrombin counter=-39
CCCCCCN1C[C@@H](n2cc(C3CC3)nn2)[C@H](O)C[C@@H]1c1ccc(OC)cc1	·	0	0	1	4	-3	·
Nc1ccc2c(c1)C(=O)C(=O)c1ccccc1-2	61*	22*	0	-120	51*	2	53*	Tb MetRS conf=15*;Jurkat cytotox=97*;Tb MetRS inh FP=3;MMP-2 counter-2=5;Thrombin counter=-26
COC(=O)[C@]12CCCCC=C1N(Cc1cccc3ccccc13)C(=O)[C@H](CC(=O)NCC13CC4CC(CC(C4)C1)C3)C2	·	-1	·	4	-1	0	·
COc1cc(/C=N\NC(=O)c2ccc(-c3ccccc3)cc2)cc(Br)c1O	43*	-1	-2	45*	2	2	41	Neddyl conf=i
CCOc1cc(/C=C2/SC(=S)NC2=O)ccc1OC(=O)c1ccco1	66*	-2	22	-33	58*	24	67*	CSN5 deneddyl=77*;MMP-2 counter-2=15*;Thrombin counter=3
O=C1NC(=S)S/C1=C/c1ccc(OC(=O)c2ccco2)cc1	65*	0	·	-42	41*	44*	69*	CSN5 deneddyl=69*;MMP-2 counter-2=19*;Thrombin counter=36*
COc1ccc(S(=O)(=O)N(C)C[C@@H]2Oc3cc(Br)ccc3S(=O)(=O)N([C@H](C)CO)C[C@@H]2C)cc1	·	-1	2	0	-7	-4	·
Cc1ccc2[nH]c3c(c2c1)CCc1cn[nH]c1-3	47*	22*	14	19	1	-1	25	Tb MetRS conf=12*;Jurkat cytotox=2;Tb MetRS inh FP=47*
COCCCNC(=O)/C(C#N)=C/c1c(N2CCN(c3ccc(OC)cc3)CC2)nc2c(C)cccn2c1=O	51*	-2	-6	55*	4	1	52*	Neddyl conf=i
